From ChEMBL document CHEMBL1145020, “Synthesis and structure-activity relationships of 6,7-disubstituted 4-anilinoquinoline-3-carbonitriles. The design of an orally active, irreversible inhibitor of the tyrosine kinase activity of the epidermal growth factor receptor (EGFR) and the human epidermal growth factor receptor-2 (HER-2)” (J Med Chem, 2003)

Columns and labels:
[1] = tested on: SW-620; test: Concentration required to inhibit growth of human carcinoma colon (SW620) cell line; format: functional, cell-based
[2] = tested on: A-431; test: Concentration required to inhibit growth of human carcinoma epidermoid (A431) cell line; format: functional, cell-based
[3] = target: Receptor tyrosine-protein kinase erbB-2 (Homo sapiens, UniProt P04626); test: Concentration required to inhibit autophosphorylation of cytoplasmic domain of human epidermal growth factor receptor-2
[4] = Concentration required to inhibit growth of human carcinoma breast (SKBR3) cell line; format: functional; conditions: SK-BR-3
Summary of the method: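 Cell growth inhibition measured from dose–response curves at five concentrations. […] Reported values average at least two determinations.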

[5] = target: Epidermal growth factor receptor (Homo sapiens, UniProt P00533)
Sequence of Epidermal growth factor receptor (P00533 whole entry): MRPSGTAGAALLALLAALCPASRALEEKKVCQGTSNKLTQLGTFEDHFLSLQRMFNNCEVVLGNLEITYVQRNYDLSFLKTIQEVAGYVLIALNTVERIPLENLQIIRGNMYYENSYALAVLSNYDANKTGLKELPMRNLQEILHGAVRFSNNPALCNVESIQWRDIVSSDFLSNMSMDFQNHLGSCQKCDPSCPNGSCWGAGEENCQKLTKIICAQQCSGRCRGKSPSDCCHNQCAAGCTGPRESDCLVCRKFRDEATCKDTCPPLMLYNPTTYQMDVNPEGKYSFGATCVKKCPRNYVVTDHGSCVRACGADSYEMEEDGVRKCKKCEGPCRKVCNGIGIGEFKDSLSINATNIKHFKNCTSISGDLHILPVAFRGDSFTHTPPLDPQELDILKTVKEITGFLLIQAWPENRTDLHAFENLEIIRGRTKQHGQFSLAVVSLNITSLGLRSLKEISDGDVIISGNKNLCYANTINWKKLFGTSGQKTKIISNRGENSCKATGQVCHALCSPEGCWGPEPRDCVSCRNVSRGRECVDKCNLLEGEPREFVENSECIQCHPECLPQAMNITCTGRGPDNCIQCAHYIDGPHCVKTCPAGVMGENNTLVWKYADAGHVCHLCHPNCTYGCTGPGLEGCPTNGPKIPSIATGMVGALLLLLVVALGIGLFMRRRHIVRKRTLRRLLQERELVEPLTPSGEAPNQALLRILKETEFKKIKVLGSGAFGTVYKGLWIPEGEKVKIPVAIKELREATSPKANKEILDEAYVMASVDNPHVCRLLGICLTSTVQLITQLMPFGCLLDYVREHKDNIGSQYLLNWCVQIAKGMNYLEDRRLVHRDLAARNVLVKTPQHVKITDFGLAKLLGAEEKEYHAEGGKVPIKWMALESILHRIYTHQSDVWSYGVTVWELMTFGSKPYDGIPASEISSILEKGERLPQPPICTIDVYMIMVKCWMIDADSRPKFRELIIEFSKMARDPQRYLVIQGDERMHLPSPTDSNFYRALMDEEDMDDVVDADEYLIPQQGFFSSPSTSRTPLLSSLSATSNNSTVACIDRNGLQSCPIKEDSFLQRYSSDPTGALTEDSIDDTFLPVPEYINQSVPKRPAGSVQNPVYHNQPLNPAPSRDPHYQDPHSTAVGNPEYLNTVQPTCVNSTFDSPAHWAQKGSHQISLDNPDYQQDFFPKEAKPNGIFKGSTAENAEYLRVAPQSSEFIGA

Sequence of Receptor tyrosine-protein kinase erbB-2 (P04626 whole entry, the tested form may be a part): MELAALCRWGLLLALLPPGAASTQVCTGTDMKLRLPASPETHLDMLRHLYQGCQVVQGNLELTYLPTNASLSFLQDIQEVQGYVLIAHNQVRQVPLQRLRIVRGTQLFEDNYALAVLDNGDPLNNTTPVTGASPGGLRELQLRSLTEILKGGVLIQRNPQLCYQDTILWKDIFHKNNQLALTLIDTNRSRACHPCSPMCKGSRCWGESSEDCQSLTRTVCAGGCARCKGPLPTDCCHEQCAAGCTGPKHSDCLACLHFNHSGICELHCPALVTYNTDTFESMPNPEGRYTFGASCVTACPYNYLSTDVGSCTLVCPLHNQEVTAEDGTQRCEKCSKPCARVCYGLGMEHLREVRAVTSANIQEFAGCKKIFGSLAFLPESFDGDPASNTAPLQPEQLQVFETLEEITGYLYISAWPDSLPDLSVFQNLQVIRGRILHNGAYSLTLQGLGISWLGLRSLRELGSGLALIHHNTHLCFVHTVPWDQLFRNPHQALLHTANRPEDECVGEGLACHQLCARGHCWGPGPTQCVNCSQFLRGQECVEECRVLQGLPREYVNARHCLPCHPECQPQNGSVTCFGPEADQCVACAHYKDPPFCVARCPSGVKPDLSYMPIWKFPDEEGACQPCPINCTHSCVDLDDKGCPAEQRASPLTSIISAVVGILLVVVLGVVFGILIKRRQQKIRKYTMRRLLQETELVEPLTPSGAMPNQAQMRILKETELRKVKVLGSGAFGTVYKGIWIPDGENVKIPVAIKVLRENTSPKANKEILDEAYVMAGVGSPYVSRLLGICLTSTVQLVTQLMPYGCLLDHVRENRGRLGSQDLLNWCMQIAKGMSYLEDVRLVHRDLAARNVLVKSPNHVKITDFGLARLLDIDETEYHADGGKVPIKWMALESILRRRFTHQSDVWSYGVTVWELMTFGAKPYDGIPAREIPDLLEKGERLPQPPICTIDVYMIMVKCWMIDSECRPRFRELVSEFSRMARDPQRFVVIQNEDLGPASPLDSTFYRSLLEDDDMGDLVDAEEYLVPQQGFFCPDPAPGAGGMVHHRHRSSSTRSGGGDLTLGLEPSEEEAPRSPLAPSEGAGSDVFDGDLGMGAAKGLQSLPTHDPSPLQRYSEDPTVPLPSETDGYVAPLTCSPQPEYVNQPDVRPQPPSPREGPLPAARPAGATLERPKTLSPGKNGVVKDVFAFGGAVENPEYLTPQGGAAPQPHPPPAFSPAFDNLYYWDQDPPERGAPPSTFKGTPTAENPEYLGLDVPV

Structure (SMILES)	IC50 [1]	IC50 [2]	IC50 [3]	IC50 [5]	IC50 [4]
COc1cc2ncc(C#N)c(Nc3cccc(Br)c3)c2cc1NC(=O)C#CCN(C)C	0.3 µM	0.11 µM	0.18 µM	0.09 µM	0.12 µM
CC#CC(=O)Nc1ccc2ncc(C#N)c(Nc3cccc(Br)c3)c2c1	12.3 µM	5.03 µM	3.87 µM	0.94 µM	5.5 µM
COCC#CC(=O)Nc1ccc2ncc(C#N)c(Nc3cccc(Br)c3)c2c1	0.52 µM	0.28 µM	0.3 µM	0.96 µM	0.35 µM
N#Cc1cnc2ccc(NC(=O)C#CCN3CCSCC3)cc2c1Nc1cccc(Br)c1	0.35 µM	0.1 µM	1.04 µM	0.55 µM	0.07 µM
CC(C)N(CC#CC(=O)Nc1ccc2ncc(C#N)c(Nc3cccc(Br)c3)c2c1)C(C)C	0.25 µM	0.14 µM	0.32 µM	–	0.04 µM
CCCN(CC#CC(=O)Nc1ccc2ncc(C#N)c(Nc3cccc(Br)c3)c2c1)CCC	0.4 µM	0.24 µM	0.37 µM	0.13 µM	0.08 µM
CCOc1cc2ncc(C#N)c(Nc3cccc(Br)c3)c2cc1NC(=O)/C=C/CN(C)C	1.15 µM	–	2.97 µM	–	0.03 µM
CN(C)C/C=C/C(=O)Nc1ccc2ncc(C#N)c(Nc3cccc(Br)c3)c2c1	5.48 µM	0.45 µM	4.16 µM	0.31 µM	0.18 µM
COC[C@@H]1CCCN1CC#CC(=O)Nc1ccc2ncc(C#N)c(Nc3cccc(Br)c3)c2c1	4.14 µM	1.2 µM	1.22 µM	0.15 µM	0.54 µM
CC#CC(=O)Nc1cc2c(Nc3cccc(Br)c3)c(C#N)cnc2cc1OC	7.58 µM	5.12 µM	2.12 µM	0.91 µM	8.36 µM
CCOc1cc2ncc(C#N)c(Nc3ccc(F)c(Cl)c3)c2cc1NC(=O)/C=C/CN(C)C [PELITINIB]	–	–	–	–	0.01 µM
C=CC(=O)Nc1ccc2ncc(C#N)c(Nc3cccc(Br)c3)c2c1	3.38 µM	0.36 µM	1.63 µM	0.59 µM	0.44 µM
COc1cc(NC(=O)/C=C/CN(C)C)cc2c(Nc3cccc(Br)c3)c(C#N)cnc12	8.97 µM	2.52 µM	9.35 µM	2.88 µM	2.52 µM
COCCOCC#CC(=O)Nc1ccc2ncc(C#N)c(Nc3cccc(Br)c3)c2c1	0.34 µM	0.27 µM	0.45 µM	0.93 µM	0.39 µM
C/C=C/C(=O)Nc1ccc2ncc(C#N)c(Nc3cccc(Br)c3)c2c1	12.3 µM	4.4 µM	–	–	10.1 µM
COCC#CC(=O)Nc1cc2c(Nc3cccc(Br)c3)c(C#N)cnc2cc1OC	1.77 µM	0.73 µM	0.38 µM	0.79 µM	0.29 µM

Now from value to molecule, other results behind:

IC50 [1]	IC50 [2]	IC50 [3]	IC50 [5]	Structure (SMILES)	IC50 [4]
1.88 µM	0.31 µM	4.68 µM	–	C=CC(=O)Nc1cc2c(Nc3cccc(Br)c3)c(C#N)cnc2cc1OC	0.12 µM
0.91 µM	–	4.49 µM	–	COc1cc2ncc(C#N)c(Nc3ccc(F)c(Cl)c3)c2cc1NC(=O)/C=C/CN(C)C	0.04 µM
1.13 µM	–	11.8 µM	–	COc1cc2ncc(C#N)c(Nc3ccc(F)c(Cl)c3)c2cc1NC(=O)/C=C/C(C)N(C)C (stereo not drawn)	0.19 µM
9.57 µM	–	23.6 µM	–	COc1cc(NC(=O)/C=C/CN2CCOCC2)cc2c(Nc3cccc(Br)c3)c(C#N)cnc12	2.66 µM
1.46 µM	–	4.13 µM	–	CN(C)C/C=C/C(=O)Nc1cc2c(Nc3ccc(F)c(Cl)c3)c(C#N)cnc2cc1OC(F)(F)F	0.3 µM
5.38 µM	–	34.1 µM	–	COc1cc2ncc(C#N)c(Nc3cccc(Br)c3)c2cc1NC(=O)/C=C/CN1CCOCC1	0.12 µM
0.88 µM	0.15 µM	1.95 µM	0.65 µM	CN(C)C/C=C/C(=O)Nc1ccc2ncc(C#N)c(Nc3ccc(F)c(Cl)c3)c2c1	0.05 µM
0.49 µM	–	4.39 µM	–	C=C(CN1CCOCC1)C(=O)Nc1ccc2ncc(C#N)c(Nc3ccc(F)c(Cl)c3)c2c1	0.22 µM
6.33 µM	–	8.74 µM	–	N#Cc1cnc2ccc(NC(=O)/C=C/CN3CCOCC3)cc2c1Nc1ccc(F)c(Cl)c1	0.22 µM
6.67 µM	–	31.4 µM	–	COc1cc2ncc(C#N)c(Nc3ccc(F)c(Cl)c3)c2cc1NC(=O)/C=C/CN1CCOCC1	0.11 µM
0.32 µM	0.18 µM	1.21 µM	0.56 µM	C=C(CN(C)C)C(=O)Nc1cc2c(Nc3ccc(F)c(Cl)c3)c(C#N)cnc2cc1OCC	0.09 µM
2.88 µM	–	34 µM	–	CCOc1cc2ncc(C#N)c(Nc3cccc(Br)c3)c2cc1NC(=O)/C=C/CN1CCOCC1	0.07 µM
0.88 µM	–	9.58 µM	–	CCN(CC)C(C)/C=C/C(=O)Nc1cc2c(Nc3ccc(F)c(Cl)c3)c(C#N)cnc2cc1OC (stereo not drawn)	0.31 µM
0.66 µM	–	7.8 µM	–	CCN(CC)C/C=C/C(=O)Nc1cc2c(Nc3ccc(F)c(Cl)c3)c(C#N)cnc2cc1OC	0.05 µM
1.17 µM	0.14 µM	5.66 µM	0.79 µM	COc1cc2ncc(C#N)c(Nc3cccc(Br)c3)c2cc1NC(=O)/C=C/CN(C)C	0.03 µM
4.94 µM	–	34 µM	–	COc1cc2ncc(C#N)c(Nc3ccc(F)c(Cl)c3)c2cc1NC(=O)/C=C/C(C)N1CCOCC1 (stereo not drawn)	0.2 µM
–	–	21.5 µM	–	C/C=C/C(=O)Nc1cc2c(Nc3ccc(F)c(Cl)c3)c(C#N)cnc2cc1OCC	0.17 µM
